According to PMC12124217 (RSC Medicinal Chemistry, 2025):

How the values were obtained:
MDA-MB-468 (EGFR+) cells = assay: MTT cell viability assay; format: cell-based; conditions: neat CD, up to concentrations as high as 100 μM
Outline: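 MDA-MB-468 cells were treated with test compound alone or as cyclodextrin complexes, then read out by MTT. Complex stocks were made by shake-flask and passed through a 0.45 μm filter. […] Values are the mean of 10 replicates ± standard deviation.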

[1] = Phase-solubility study of tcyDTDO with BCD; format: physicochemical; conditions: BCD with saturated tcyDTDO, 25.0 °C
[2] = cited from earlier work
[3] = advertised; ref Millipore Sigma; cited from earlier work

OC[C@H]1O[C@@H]2O[C@H]3[C@H](O)[C@@H](O)[C@@H](O[C@H]4[C@H](O)[C@@H](O)[C@@H](O[C@H]5[C@H](O)[C@@H](O)[C@@H](O[C@H]6[C@H](O)[C@@H](O)[C@@H](O[C@H]7[C@H](O)[C@@H](O)[C@@H](O[C@H]8[C@H](O)[C@@H](O)[C@@H](O[C@H]1[C@H](O)[C@H]2O)O[C@@H]8CO)O[C@@H]7CO)O[C@@H]6CO)O[C@@H]5CO)O[C@@H]4CO)O[C@@H]3CO [BCD, beta-cyclodextrin]
Effect on cell viability (MDA-MB-468 (EGFR+) cells): did not have any significant adverse effect on cell viability
Highest achievable concentration of CD in solution [1]: 4.43 mM
Cavity volume, literature [2]: 262 Å^3

CC(O)COC[C@H]1O[C@@H]2O[C@H]3[C@H](O)[C@@H](O)[C@@H](O[C@H]4[C@H](O)[C@@H](O)[C@@H](O[C@H]5[C@H](O)[C@@H](O)[C@@H](O[C@H]6[C@H](O)[C@@H](O)[C@@H](O[C@H]7[C@H](O)[C@@H](O)[C@@H](O[C@H]8[C@H](O)[C@@H](O)[C@@H](O[C@H]1[C@H](O)[C@H]2O)O[C@@H]8COCC(C)O)O[C@@H]7COCC(C)O)O[C@@H]6COCC(C)O)O[C@@H]5COCC(C)O)O[C@@H]4COCC(C)O)O[C@@H]3COCC(C)O (stereo partly drawn) [HPB, 2-hydroxypropyl-beta-cyclodextrin]
Effect on cell viability (MDA-MB-468 (EGFR+) cells): did not have any significant adverse effect on cell viability
Solubility in water [3]: roughly 45 g per 100 mL
